Source: ChEMBL document CHEMBL4376812 (J Med Chem, 2019)
pIC50: −log10 of the molar value.

How the values were obtained:
[1] = molecular target: JAK3/JAK1 (Homo sapiens, UniProt P23458+P52333); test: Inhibition of JAK1/JAK3 in human PBMC assessed as decrease in IL2-induced STAT5 phosphorylation in CD3+ T cells preincubated for 1 hr followed by stimulation with IL2 for 15 mins by flow cytometry; format: cell-based
Procedure, shortened: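 Human cytokine signalling assay: IL-2 stimulation (JAK1/JAK3), with STAT5 phosphorylation in CD3⁺ T-cells measured as the end point. Read as IC50; mean of at least three separate experiments.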

[2] = molecular target: T1, Tyrosine-protein kinase JAK3 (Homo sapiens, UniProt P52333); test: Inhibition of fluorescein labeled probe binding to human recombinant JAK3 JH1 domain incubated for 1 hr by HTRF assay
T1 sequence (P52333 whole entry): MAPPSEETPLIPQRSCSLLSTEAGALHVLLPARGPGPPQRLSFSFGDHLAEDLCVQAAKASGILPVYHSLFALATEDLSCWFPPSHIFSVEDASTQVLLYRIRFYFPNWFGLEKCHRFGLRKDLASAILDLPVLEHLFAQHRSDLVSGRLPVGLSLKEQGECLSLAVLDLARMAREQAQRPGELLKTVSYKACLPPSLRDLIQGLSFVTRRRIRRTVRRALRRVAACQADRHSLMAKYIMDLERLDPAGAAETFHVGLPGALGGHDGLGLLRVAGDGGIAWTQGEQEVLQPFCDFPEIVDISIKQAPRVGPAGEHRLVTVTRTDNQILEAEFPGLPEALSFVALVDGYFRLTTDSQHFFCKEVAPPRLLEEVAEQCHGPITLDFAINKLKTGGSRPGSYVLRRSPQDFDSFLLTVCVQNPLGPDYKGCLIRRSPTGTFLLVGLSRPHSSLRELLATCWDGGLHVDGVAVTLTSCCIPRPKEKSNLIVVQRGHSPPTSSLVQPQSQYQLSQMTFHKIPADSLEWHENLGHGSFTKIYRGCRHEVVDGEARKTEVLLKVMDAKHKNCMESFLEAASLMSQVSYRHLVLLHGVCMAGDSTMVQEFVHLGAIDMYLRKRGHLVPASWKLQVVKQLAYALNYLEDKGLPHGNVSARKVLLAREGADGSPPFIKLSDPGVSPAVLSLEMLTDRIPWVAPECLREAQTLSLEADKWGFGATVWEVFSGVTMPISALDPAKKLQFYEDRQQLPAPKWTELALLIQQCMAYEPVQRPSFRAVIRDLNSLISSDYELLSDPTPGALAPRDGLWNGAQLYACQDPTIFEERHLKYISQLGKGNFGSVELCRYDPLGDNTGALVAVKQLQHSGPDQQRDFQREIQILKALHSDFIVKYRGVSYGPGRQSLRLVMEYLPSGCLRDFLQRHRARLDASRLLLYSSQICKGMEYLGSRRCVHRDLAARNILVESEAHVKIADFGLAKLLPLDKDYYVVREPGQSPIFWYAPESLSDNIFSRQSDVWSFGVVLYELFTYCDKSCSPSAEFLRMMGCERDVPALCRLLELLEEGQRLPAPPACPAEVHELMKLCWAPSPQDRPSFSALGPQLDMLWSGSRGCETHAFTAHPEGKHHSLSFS
Procedure, shortened: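 HTRF competition binding assay: displacement of a fluorescent probe from human recombinant JAK3 JH1 domain. IC50 for 50% inhibition of HTRF signal derived by nonlinear regression.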

[3] = molecular target: Tyrosine-protein kinase JAK2 (Homo sapiens, UniProt O60674); test: Inhibition of JAK2 in GM-CSF-stimulated human TF-1 cells; format: cell-based
Tyrosine-protein kinase JAK2, sequence (O60674 whole entry): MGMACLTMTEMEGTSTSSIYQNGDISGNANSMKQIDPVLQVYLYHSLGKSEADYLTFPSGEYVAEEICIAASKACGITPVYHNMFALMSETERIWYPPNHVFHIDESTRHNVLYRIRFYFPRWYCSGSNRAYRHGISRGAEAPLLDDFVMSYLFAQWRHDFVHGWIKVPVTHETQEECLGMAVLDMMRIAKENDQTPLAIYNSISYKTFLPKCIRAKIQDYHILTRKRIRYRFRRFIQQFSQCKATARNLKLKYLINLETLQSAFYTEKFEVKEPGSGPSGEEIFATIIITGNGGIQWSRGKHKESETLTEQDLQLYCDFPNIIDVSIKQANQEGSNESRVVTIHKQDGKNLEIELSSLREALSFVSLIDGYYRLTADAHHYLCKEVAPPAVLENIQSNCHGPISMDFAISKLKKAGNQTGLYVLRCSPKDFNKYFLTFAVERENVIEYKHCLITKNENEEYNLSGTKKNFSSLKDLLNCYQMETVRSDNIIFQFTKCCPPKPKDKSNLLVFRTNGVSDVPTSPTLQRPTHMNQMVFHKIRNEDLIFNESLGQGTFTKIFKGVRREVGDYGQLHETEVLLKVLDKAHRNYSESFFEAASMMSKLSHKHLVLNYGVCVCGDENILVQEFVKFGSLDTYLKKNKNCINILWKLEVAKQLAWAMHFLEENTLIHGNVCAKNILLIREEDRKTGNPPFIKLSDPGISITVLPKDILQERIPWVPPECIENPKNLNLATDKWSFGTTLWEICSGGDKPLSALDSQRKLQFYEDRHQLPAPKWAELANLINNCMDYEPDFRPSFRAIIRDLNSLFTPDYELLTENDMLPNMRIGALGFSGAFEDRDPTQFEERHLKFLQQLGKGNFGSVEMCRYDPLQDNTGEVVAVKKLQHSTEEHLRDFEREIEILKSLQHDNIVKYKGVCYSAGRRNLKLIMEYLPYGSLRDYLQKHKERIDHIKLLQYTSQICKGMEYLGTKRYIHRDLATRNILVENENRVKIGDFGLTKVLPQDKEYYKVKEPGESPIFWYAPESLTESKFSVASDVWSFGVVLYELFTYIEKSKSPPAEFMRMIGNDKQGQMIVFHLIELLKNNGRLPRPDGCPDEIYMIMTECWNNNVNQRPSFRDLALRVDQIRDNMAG

JAK3/JAK1, sequence (P23458 whole entry, one chain of several): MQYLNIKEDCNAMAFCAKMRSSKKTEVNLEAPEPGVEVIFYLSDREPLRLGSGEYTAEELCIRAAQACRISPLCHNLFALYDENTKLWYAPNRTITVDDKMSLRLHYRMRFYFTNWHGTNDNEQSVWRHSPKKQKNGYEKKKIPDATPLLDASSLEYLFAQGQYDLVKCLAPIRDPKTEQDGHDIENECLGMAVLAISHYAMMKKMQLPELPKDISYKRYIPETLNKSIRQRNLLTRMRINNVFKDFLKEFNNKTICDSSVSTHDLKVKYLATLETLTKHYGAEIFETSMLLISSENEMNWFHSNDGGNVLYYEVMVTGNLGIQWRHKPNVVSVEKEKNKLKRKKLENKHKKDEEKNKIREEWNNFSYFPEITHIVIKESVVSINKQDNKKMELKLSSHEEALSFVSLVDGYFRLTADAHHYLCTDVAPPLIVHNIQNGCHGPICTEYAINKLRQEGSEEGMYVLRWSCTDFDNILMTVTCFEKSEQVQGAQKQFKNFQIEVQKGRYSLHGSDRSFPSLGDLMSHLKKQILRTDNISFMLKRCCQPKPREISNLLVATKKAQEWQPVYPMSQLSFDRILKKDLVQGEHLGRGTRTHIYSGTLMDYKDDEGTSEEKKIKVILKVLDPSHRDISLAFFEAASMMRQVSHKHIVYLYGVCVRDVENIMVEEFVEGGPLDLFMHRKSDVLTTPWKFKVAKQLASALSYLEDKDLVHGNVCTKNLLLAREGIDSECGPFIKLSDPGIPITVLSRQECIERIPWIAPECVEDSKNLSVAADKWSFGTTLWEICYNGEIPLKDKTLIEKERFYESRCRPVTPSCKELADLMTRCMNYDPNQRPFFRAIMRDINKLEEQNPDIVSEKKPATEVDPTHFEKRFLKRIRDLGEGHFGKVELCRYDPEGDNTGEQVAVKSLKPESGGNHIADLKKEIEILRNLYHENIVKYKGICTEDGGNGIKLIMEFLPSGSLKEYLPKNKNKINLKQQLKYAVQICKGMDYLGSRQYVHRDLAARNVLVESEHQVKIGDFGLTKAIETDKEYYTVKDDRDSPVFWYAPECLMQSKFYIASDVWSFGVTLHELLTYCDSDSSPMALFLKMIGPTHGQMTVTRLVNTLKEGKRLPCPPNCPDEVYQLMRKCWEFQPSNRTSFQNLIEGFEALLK

## [2H]C([2H])([2H])NC(=O)c1nnc(Nc2ccccn2)cc1Nc1ccccc1S(C)(=O)=O
[1]
  pIC50: 5.24
[2]
  pIC50: < 5.00
[3]
  pIC50: 5.57
